CHT block = inhibitors of human choline transporter CHT. AID 488975, 2010. actives 0.86% (n = 310,000). CHT-expressing cells, membrane potential dye, choline response; active compounds read low. B-score at 10 µM;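 active means B-score over 3 SD under the library average, and starting fluorescence ratio not unusually high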;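 further: choline stimulus applied at its EC90 after an EC20 pre-addition; B-score computed on integrated fluorescence ratio after choline addition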
Target sequence (Q9GZV3 whole entry, looked up): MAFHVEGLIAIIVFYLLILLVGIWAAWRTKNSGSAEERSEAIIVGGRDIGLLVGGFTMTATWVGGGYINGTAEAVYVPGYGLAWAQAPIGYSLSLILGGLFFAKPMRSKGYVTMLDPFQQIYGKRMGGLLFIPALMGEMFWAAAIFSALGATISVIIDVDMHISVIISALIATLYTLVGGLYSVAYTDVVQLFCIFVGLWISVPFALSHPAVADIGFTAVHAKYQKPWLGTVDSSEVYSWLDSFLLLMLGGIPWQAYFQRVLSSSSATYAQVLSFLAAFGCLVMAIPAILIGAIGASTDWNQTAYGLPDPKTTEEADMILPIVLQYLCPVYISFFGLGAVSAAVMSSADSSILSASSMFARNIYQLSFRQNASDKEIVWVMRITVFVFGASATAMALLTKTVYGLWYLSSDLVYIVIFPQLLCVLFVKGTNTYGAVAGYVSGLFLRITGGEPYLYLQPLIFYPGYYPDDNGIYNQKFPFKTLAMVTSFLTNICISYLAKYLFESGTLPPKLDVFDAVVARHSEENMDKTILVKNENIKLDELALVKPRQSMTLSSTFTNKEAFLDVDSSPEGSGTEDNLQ
Lipid droplet = inhibitors of hepatocyte lipid droplet formation, primary screen, imaging, high-throughput imaging, BODIPY stain; AML12 mouse hepatocytes, oleate lipid droplets; inhibition, % at 6.5 µM; actives 0.4% (n = 240,000); AID 1656, 2009;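 active means lipid droplet intensity inhibited by at least 50%, with more than 500 cells counted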
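Technique: fluorescence imaging, 20x objective, two fields per well / Assay system: AML12 hepatocytes (mouse) / Measure: % inhibition of lipid droplet signal / Doses: 6.5 µM single-point dosing / Incubation: overnight exposure / Reagent: 100 µM oleic acid challenge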
PHOSPHO1 block = PubChem AID 1565; Phosphoethanolamine/phosphocholine phosphatase (Homo sapiens), Q8TCT1; recombinant PHOSPHO1, absorbance phosphatase assay; inhibition, % at 13.3 µM; actives 1.1% (n = 290,000); in the data active means inhibition above about 60%
CHT allo act = CHT positive allosteric modulators, primary screen, cell-based, membrane potential dye, choline EC20. actives 0.49% (n = 310,000). High affinity choline transporter 1 (Homo sapiens), Q9GZV3. B-score at 10 µM. AID 488977, 2010. CHT-expressing cells; active compounds read high; LV-AA mutant CHT in HEK293 cells;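 active means initial fluorescence not abnormally high and integrated response B-score, plate-corrected, over 3 SD above library mean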
HSF1 inhib = HSF1 inhibitors in luciferase reporter cells, primary screen, cell-based, NIH3T3, luminescence; actives 0.77% (n = 300,000); activity change, negative = inhibition, % at 7.5 µM (by protocol); NIH3T3-HGL HSE-luciferase, MG132-induced, luminescence 8 h; active compounds read low;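 active means more than half of replicate wells show activity change below -50%, luminescence cut by over half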;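 further: luciferase reports HSF-1 transcriptional activity via heat shock element; 0% = median of DMSO wells and -100% = zero luminescence signal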
HSF-1 act = HSF-1 activators, primary screen, NIH3T3-HGL cells, MG132 stress, luminescence, single point | NIH3T3-HGL HSF-1 luciferase reporter, 8 h; 100% = twice DMSO control signal | activation, % at 9 µM | actives 1.7% (n = 300,000);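 active means mean replicate activation of at least 50% with a set share of replicates each reaching 50%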;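 further: 0% = median of the neutral control wells and 100% = twice that signal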
The depositor's hits bear a star; i = inactive; / = no result given. This is a sample that favours compounds with a hit; in the whole collection about 4.9% have one here.

SMILES | CHT block | Lipid droplet | PHOSPHO1 block | CHT allo act | HSF1 inhib | HSF-1 act
CCOCCCNC(=O)c1cc(C)nn1-c1ccccc1 | i | 3 | -6 | i | -72* | -78
COC(=O)c1ccc(COc2ccccc2/C=C(\C#N)C(=O)Nc2c(C)cccc2C)cc1 | i | -104 | 0 | i | 126 | 148*
C/C(=C\c1ccccc1)C(=O)c1c(C)cc(C)[nH]c1=O | i | 3 | -14 | i | 1 | 8
C/C(CC(=O)NC1CCCC1)=N\NC(=O)C1CCCCC1 | / | 0 | 29 | / | / | /
O=C(Nc1ccc(F)cc1)N1CCN(c2ccc3nnc(-c4ccc(F)cc4)n3n2)CC1 | i | / | 35 | i | 7 | -1
O=S(=O)(NC1c2cccc3cccc(c23)C1N1CCNCC1)c1ccc(Cl)cc1 (stereo not given) | i | -19 | 50 | i | 26 | 61*
CCCCOC(=O)CSc1nc2c(cc1C#N)C(=O)CC(C)(C)C2 | i | -9 | 17 | i | 8 | 14
Cc1cc(C(=O)NNC(=S)NC(=O)/C=C/c2ccccc2Cl)n[nH]1 | i | 17 | 94* | i | 8 | 2
COc1ccc(-c2noc(CCCC(=O)Nc3cccnc3)n2)cc1OC | i | / | -8 | i | -8 | 6
Cc1ccc(S(=O)(=O)N2CCN(C(=O)c3c(-c4ccccc4)noc3C)CC2)c(C)c1 | i | -6 | 23 | i | -76* | -79
CCCCOC(=O)Cn1c(=O)c2c(nc(Br)n2Cc2ccccc2)n(C)c1=O | i | / | 20 | i | 2 | 7
CC(C)(C)NC(=O)CSc1nc2ccccc2n1-c1ccccc1 | i | -3 | 62* | i | -4 | 5
COc1cc(/C=N/Nc2nc(N3CCCCC3)nc(N3CCCCC3)n2)ccc1OC(=O)c1ccco1 | i | 11 | 17 | i | -1 | 29
O=c1c2sccc2nc(SCc2ccc([N+](=O)[O-])cc2)n1Cc1ccccn1 | i | -20 | -9 | i | 19 | 59*
Cc1ccc(O)c(NC(=O)c2noc3c2CCCCC3)c1 | i | 3 | -7 | i | 25 | 31
Cc1csc(SCc2nnc(-c3ccc(Cl)cc3)o2)n1 | i | -4 | -29 | i | 27 | 59*
CSc1nnc(NC(=O)CCc2ccccc2)s1 | i | / | 82* | i | 8 | 11
CC(C)(C)N/N=C/c1c(O)n(-c2ccc(Cl)cn2)c(=O)c2ccccc12 | i | 16 | 4 | i | -2 | -6
Cc1ccc(C(=O)CSc2nc3cc(S(=O)(=O)N4CCOCC4)ccc3o2)cc1 | i | / | 68* | i | 1 | 0
O=C(Nc1ccc(N2CCN(C(=O)c3ccco3)CC2)cc1)c1ccccc1 | i | 0 | 15 | i | 1 | -9
CCOC(=O)c1c(C)[nH]c(C(=O)N/N=C/c2ccc(OC)c(OC)c2)c1C | i | -3 | 75* | i | -8 | -9
CN(C)c1ccc(C2C=C(c3ccc(Cl)cc3OC(F)F)Nc3ncnn32)cc1 (stereo not given) | i | 7 | 67* | i | -5 | -7
Cc1cc(C)c(NN=c2c(=O)c3ccccc3c2=O)c(C)c1 | i | 1 | 33 | i | 25 | 67*
Cc1cc(C)c[n+](-c2nc([O-])sc2C=O)c1 | i | / | 96* | i | -7 | -15
CCOC(=O)c1c(NC(=O)C2CCCO2)sc(C(=O)OC(C)(C)C)c1C (stereo not given) | i | -3 | 83* | i | -13 | -13
SMILES | CHT block | Lipid droplet | PHOSPHO1 block | CHT allo act | HSF1 inhib | HSF-1 act
CCOC(=O)c1c(C)[nH]c(C(=O)N/N=C\c2ccccc2O)c1C | i | -27 | 3 | i | -10 | 0
O=C(Nc1ccc2nn(-c3ccccc3)nc2c1)c1ccco1 | i | 18 | -8 | i | 16 | 54*
CCc1nc(SCC(=O)Nc2c(C)nn(C)c2C)c2cnn(-c3ccccc3)c2n1 | / | / | -1 | / | -6 | 2
COC(=O)NC1CSCC1OC(=O)CN1C(=O)c2ccccc2C1=O (stereo not given) | i | 1 | 21 | i | 3 | 24
O=C(OCc1ccc([N+](=O)[O-])cc1)c1ccc(N2CCCC2)c([N+](=O)[O-])c1 | i | -2 | -1 | i | 11 | 21
CN(c1ccccc1)c1ccc(/C=C/[N+](=O)[O-])cc1 | i | -4 | 11 | i | 164 | 198*
O=C(CCc1ccccc1)Nc1ccc2ccccc2n1 | i | 48 | 51 | i | 41 | 92*
O=C(CSCc1ccc(Br)cc1)N1CCCC1 | i | 5 | 43 | i | 15 | 57*
CC[C@H](C)NC(=O)c1ccc(Cn2c(=S)[nH]c3c([nH]c4ccc(OC)cc43)c2=O)cc1 | i | -6 | -19 | i | -58* | -58
Cc1nccc2[nH]c(=O)c(C(=O)NC(C)CCc3ccccc3)cc12 (stereo not given) | i | 12 | -25 | i | -2 | 16
COc1ccc(C(=O)Oc2ccc(/C=N/O)cc2)cc1 | i | / | 9 | i | -64* | -71
CN(C(=S)NC(=O)/C=C/c1ccc(F)cc1)C1CCCCC1 | i | -9 | -3 | i | 32 | 67*
CCOC(=O)c1c(-c2ccc(C)o2)csc1NC(=O)COC(=O)c1ccc(NC(N)=O)cc1 | i | -1 | 12 | i | 74 | 74*
COc1cc(-c2nc3cnccc3n2C)cc(OC)c1OC | i | / | 6 | i | -3 | -5
Cc1nc(N2CCC(C)CC2)c2c(C)c(C(=O)Nc3cccc(C(F)(F)F)c3)sc2n1 | i | -22 | -1 | i | 20 | 59*
CCCCCn1c(=N)c(S(=O)(=O)c2ccc(Cl)cc2)cc2c(=O)n3cccc(C)c3nc21 | i | 6 | 31 | i | -3 | -4
O=C(O)c1csc(N/N=C/c2ccc(Br)cc2)n1 | / | 36 | 11 | / | 39 | 81*
Nc1c(C(=O)NCc2ccco2)sc2nc(N3CCOCC3)c3c(c12)CCCC3 | i | / | 92* | i | 15 | 19
CN1C(=O)C(=C2CCCCCC2)SC1=S | i | / | 6 | i | 5 | 0
CCC(=O)Nc1cc2nn(-c3ccc(C)cc3)nc2cc1C | i | -14 | 63* | i | -62* | -67
O=C(Nc1ccc(F)cc1)Nc1nnc(-c2ccco2)s1 | i | 1 | -18 | i | -2 | 8

High-throughput results: PubChem BioAssay, several laboratories
